The record followed here is ChEMBL document CHEMBL3621081, “Rational Development of a Potent 15-Lipoxygenase-1 Inhibitor with in Vitro and ex Vivo Anti-inflammatory Properties” (J Med Chem, 2015).

Calls of active or inactive are those of the source. The calls are words filed in the database; no cut-off is given here.

The target in data set [1] is T1, Polyunsaturated fatty acid lipoxygenase ALOX15 (Homo sapiens) (UniProt P16050).
T1 sequence (whole entry): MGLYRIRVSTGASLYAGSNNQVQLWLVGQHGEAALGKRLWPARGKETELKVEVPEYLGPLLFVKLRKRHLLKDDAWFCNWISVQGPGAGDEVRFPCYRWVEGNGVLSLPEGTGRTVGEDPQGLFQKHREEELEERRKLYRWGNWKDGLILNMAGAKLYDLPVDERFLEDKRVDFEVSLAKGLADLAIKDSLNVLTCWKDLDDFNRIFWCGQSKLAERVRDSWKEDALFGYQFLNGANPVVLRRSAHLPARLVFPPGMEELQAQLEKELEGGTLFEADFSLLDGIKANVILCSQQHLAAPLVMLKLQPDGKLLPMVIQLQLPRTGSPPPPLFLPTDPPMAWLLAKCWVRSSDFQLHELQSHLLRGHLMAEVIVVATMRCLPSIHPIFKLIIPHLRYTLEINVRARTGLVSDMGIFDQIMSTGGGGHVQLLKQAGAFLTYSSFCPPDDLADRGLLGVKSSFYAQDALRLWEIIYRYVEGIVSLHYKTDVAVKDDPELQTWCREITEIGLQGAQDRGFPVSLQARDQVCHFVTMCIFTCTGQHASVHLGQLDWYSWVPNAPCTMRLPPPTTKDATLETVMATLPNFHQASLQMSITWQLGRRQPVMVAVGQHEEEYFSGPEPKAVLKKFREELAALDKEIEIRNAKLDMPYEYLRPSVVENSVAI
The experiment in a line: Inhibition of human 15-LOX1 assessed as conversion of linoleic acid to 13(S)-HpODE at 50 uM after 10 mins by UV analysis. A digest of the protocol:
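Single-concentration screen at 50 μM: h-15-LOX-1 (1:640 final) in 25 mM HEPES pH 7.5 is preincubated with inhibitor for 10 min at rt. 25 µM linoleic acid final is added, and product formation is followed as the linear A234 increase. Activity is normalised to no-inhibitor (100%) and no-enzyme (0%) controls, in triplicate.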

Data set [2] has as its system Lung. The data set can be described thus: Antiinflammatory activity in C57BL/6 mouse precision-cut lung slices assessed as reduction of LPS/INFgamma-induced IL-6 gene expression at 1 to 100 nM treated 20 hrs before LPS/INFgamma stimulation measured after 4 hrs by RT-qPCR analysis relative to control. The class given is functional, tissue-based. The procedure, abridged: (§1)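 Male C57bl/6 mouse lungs are agarose-filled, then cut into 250 μm slices, 3 per well, in supplemented DMEM at 37 °C and 5% CO2. Inhibitor is given at 1-500 nM final with 10 μM linoleic acid for 20 h, and LPS/IFNγ is added for the last 4 h. IL-1β, IL-6, IL-10, IL-12 and GAPDH mRNA are measured by RT-qPCR as fold change versus the LPS/IFNγ/linoleic acid control. Mean ± SEM, 4-6 independent experiments.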
(In general: In qPCR the cycle at which signal appears reflects the starting amount.)

The subject of data set [3] is RAW264.7. The experiment in a line: Antiinflammatory activity in mouse RAW264.7 cells assessed as effect on LPS/INFgamma-induced IL-12 gene expression at 1 to 100 nM treated 20 hrs before LPS/INFgamma stimulation measured after 4 hrs by RT-qPCR analysis. Type of data set: functional, cell-based. The procedure, abridged: (§2)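 RAW 264.7 cells (passage 7-16, DMEM with 10% FBS) are seeded at 20,000 cells/cm2 the day before. They receive 1-500 nM inhibitor final plus 10 μM linoleic acid for 20 h, with 10 ng/ml LPS and IFNγ for the last 4 h. Cytokine mRNA is measured by RT-qPCR on 10 ng cDNA, PCR in duplicate or triplicate, as fold change versus the LPS/IFNγ/linoleic acid control. Mean ± SEM, 4-6 experiments.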

Data set [4] relates to Lung. The data set can be described thus: Cytotoxicity against C57BL/6 mouse precision-cut lung slices assessed as viability at 500 nM by LDH release assay. Particulars: 0.5 µM. Type of data set: tissue-based. The procedure, abridged:
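Mouse lung slices are exposed to 1, 10, 100 or 500 nM inhibitor with 10 μM linoleic acid for 20 h. […] Mean ± SD of 3 independent experiments.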

The subject of data set [5] is RAW264.7. The experiment in a line: Cytotoxicity against mouse RAW264.7 cells assessed as cell viability at 12.5 uM by MTS assay. The class given is cell-based. To be noted: raw264.7, 12.5 µM. A digest of the protocol:
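RAW 264.7 macrophages are incubated with inhibitor at 0.05-100 μM, and viability is read by MTS assay. Treated wells are compared statistically with non-treated control cells.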

The subject of data set [6] is Lung. The data set can be described thus: Antiinflammatory activity in C57BL/6 mouse precision-cut lung slices assessed as reduction of LPS/INFgamma-induced IL-1beta gene expression at 1 to 100 nM treated 20 hrs before LPS/INFgamma stimulation measured after 4 hrs by RT-qPCR analysis relative to control. The class given is functional, tissue-based. The procedure, abridged: as §1

The subject of data set [7] is Lung. The data set can be described thus: Antiinflammatory activity in C57BL/6 mouse precision-cut lung slices assessed as reduction of LPS/INFgamma-induced IL-12 gene expression at 1 to 100 nM treated 20 hrs before LPS/INFgamma stimulation measured after 4 hrs by RT-qPCR analysis relative to control. The class given is functional, tissue-based. A digest of the protocol: as §1

For data set [8], the system named is RAW264.7. The data set can be described thus: Antiinflammatory activity in mouse RAW264.7 cells assessed as effect on LPS/INFgamma-induced IL-6 gene expression at 1 to 100 nM treated 20 hrs before LPS/INFgamma stimulation measured after 4 hrs by RT-qPCR analysis. The class given is functional, cell-based. A digest of the protocol: as §2
The test system of data set [9] is Lung. The data set can be described thus: Antiinflammatory activity in C57BL/6 mouse precision-cut lung slices assessed as increase of LPS/INFgamma-induced IL-10 gene expression at 1 to 100 nM treated 20 hrs before LPS/INFgamma stimulation measured after 4 hrs by RT-qPCR analysis relative to control. The class given is functional, tissue-based. The procedure, abridged:
as §1

Data set [10] deals with RAW264.7. The experiment in a line: Antiinflammatory activity in mouse RAW264.7 cells assessed as effect on LPS/INFgamma-induced IL-1beta gene expression at 1 to 100 nM treated 20 hrs before LPS/INFgamma stimulation measured after 4 hrs by RT-qPCR analysis. Type of data set: functional, cell-based. A digest of the protocol: as §2

Take `O=Cc1c[nH]c2cc(Cl)ccc12`: the inhibition entry in data set [1] is “inactive”.
The same measure, in the same setting: the value for `CCOC(=O)c1c(C=O)c2ccc(Cl)cc2n1C` was “inactive”; that for `CC(C)(C)OC(=O)c1cc2ccc(Cl)cc2[nH]1` was “inactive”; that for `O=Cc1c(Cl)[nH]c2cc(Cl)ccc12` was “inactive”.
Same read-out and setting: then `O=Cc1c[nH]c2ccccc12`, with “inactive”; and `CC(C)(C)OC(=O)n1cc(C=O)c2ccccc21`, with “inactive”; and `O=Cc1c(C(=O)O)[nH]c2cc(Cl)ccc12`, with “inactive”.
On to `CCOC(=O)c1[nH]c2cc(Cl)ccc2c1C(=O)C[C@@H](C)CCCC(C)C`, for which the result in data set [2], in data set [6] and in [9] was Active. Also, the outcome in data set [3], in [7], in data set [8] and in data set [10] was inactive. Further, the Activity result in data set [4] and in [5] was “Non-toxic” throughout.
